Assays:
[1] = molecular target: T1, Alpha-1B adrenergic receptor (Rattus norvegicus) (UniProt P15823); settings: Wistar, Liver, Membrane, 10 uM
T1 sequence (whole entry): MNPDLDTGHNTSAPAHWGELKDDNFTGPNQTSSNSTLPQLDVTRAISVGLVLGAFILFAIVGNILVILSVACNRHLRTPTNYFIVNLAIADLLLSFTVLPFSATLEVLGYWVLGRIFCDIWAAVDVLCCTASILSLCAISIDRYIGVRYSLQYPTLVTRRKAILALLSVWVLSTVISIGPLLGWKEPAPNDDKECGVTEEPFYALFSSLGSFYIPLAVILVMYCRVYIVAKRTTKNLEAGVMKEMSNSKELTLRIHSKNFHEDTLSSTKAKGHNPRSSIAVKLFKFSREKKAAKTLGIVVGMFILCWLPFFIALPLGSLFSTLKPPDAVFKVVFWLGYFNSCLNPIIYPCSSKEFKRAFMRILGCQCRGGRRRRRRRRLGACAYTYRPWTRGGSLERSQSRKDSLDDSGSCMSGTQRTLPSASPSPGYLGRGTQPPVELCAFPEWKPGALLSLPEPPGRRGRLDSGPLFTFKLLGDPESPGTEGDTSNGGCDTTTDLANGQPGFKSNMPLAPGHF

[2] = system: Mus musculus; test: (§1) Antinociceptive activity against thermal nociception in po dosed CD1 mouse assessed as increase in latency period to elicit jumping or hind paw licking measured after 15 to 90 mins postdose by hot plate method in presence of 1 mg/kg, ip opioid receptor antagonist naloxone hydrochloride administered 30 mins before compound infusion; assay type: functional
Outline: (§2)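 Antagonist given ip 30 min before oral dosing (naloxone 1, mecamylamine 2, yohimbine 2, CGP 35348 50 mg/kg). Hot plate at 48.5 ± 0.1 °C inside a cylinder, cut-off 60 s; latencies at 15–90 min as %MPE. Peak-time quantal response (≥50% MPE); ED50 from at least four groups of six male CD-1 mice.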

[3] = system: Mus musculus; test: Ratio of morphine ED50 to compound ED50 for antinociceptive activity against thermal nociception in po dosed CD1 mouse; assay type: functional
Outline: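 Compound and morphine were dosed po in male CD-1 mice. Hot plate was held at 48.5 ± 0.1 °C, scored as paw lick, jerk or jump, with a 60 s cutoff, read at 15–90 min. Tail flick used radiant heat with a 15 s cutoff. Baseline was the mean of three readings. Peak-time %MPE was made quantal, and ED50 came from at least four groups of six mice.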

[4] = system: Mus musculus; test: as §1, with “of 2” for “of 1”, “ip alpha-2-adrenergic” for “ip opioid”, “antagonist yohimbine” for “antagonist naloxone”; assay type: functional
Outline: as §2

[5] = system: Mus musculus; test: Antinociceptive activity in sc dosed mouse assessed as reduction in number of noxious stimulus-induced writhes; assay type: functional
[6] = system: Mus musculus; test: Antinociceptive activity against radiant heat-induced nociception in CD1 mouse assessed as tail withdrawal latency at 1 mg/kg, po measured after 15 to 120 mins postdose by tail flick test in presence of 0.1 to 1 mg/kg, ip alpha-1-adrenergic receptor antagonist prazosin administered 15 mins before compound infusion; assay type: functional
Outline: (§3)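 Male CD-1 mice given prazosin ip (0.1 or 1 mg/kg) 15 min before oral dosing at 1 mg/kg. Tail flick: radiant heat 3–4 cm from the tail tip, cut-off 15 s. Hot plate: 48.5 °C, cut-off 60 s. Baseline is the mean of three readings 15 min apart. Latency followed over time and expressed as %MPE.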

[7] = molecular target: T2, Alpha-2C adrenergic receptor (Homo sapiens) (UniProt P18825); test: Inhibition of radioligand binding to human adrenergic Alpha-2C receptor at 10 uM after 60 mins
T2 sequence (whole entry): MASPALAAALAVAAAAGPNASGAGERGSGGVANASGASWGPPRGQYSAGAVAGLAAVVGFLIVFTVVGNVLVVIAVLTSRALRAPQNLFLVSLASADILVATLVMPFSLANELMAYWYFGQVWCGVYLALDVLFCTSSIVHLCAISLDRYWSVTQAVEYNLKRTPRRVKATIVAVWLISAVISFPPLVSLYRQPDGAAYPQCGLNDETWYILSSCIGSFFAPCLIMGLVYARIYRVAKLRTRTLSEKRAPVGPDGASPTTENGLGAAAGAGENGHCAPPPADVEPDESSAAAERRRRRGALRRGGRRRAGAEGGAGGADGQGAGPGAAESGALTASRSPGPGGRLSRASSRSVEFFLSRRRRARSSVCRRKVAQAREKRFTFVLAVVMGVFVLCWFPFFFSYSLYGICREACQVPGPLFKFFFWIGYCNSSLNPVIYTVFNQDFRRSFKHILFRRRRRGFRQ

[8] = molecular target: T3, Alpha-1B adrenergic receptor (Rattus norvegicus, UniProt P15823); test: Displacement of [3H]prazosin from adrenergic Alpha-1B receptor in Wistar rat liver membrane after 60 mins; assay type: cell membranes
T3 sequence (P15823 whole entry): T1 sequence (whole entry)

[9] = molecular target: T4, Alpha-2A adrenergic receptor (Homo sapiens) (UniProt P08913); test: Inhibition of [3H][…] binding to human recombinant adrenergic alpha2A receptor expressed in insect Sf9 cells at 10 uM after 60 mins
T4 sequence (whole entry): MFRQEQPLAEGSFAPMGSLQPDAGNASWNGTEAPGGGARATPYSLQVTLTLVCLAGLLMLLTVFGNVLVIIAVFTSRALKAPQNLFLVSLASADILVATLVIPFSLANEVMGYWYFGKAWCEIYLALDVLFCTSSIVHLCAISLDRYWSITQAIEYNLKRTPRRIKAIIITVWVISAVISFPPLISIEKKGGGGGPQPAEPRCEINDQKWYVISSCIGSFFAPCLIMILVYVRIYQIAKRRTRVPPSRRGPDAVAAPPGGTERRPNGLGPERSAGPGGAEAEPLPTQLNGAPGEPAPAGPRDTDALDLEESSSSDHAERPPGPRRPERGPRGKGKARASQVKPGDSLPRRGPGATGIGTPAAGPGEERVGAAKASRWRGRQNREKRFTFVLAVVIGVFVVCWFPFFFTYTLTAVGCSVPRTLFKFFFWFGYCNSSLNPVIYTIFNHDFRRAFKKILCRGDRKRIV
Outline: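 Sf9 membranes expressing human recombinant α2A, with 1 nM [3H]-MK-912. Nonspecific binding defined by 10 μM WB-4101. Buffer 50 mM Tris-HCl pH 7.4, 12.5 mM MgCl2, 2 mM EDTA. Incubated 60 min at 25 °C, then filtered and counted by scintillation. Duplicate; 1% DMSO final.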

[10] = system: Mus musculus; test: as §1, with “of 50” for “of 1”, “ip GABAB” for “ip opioid”, “antagonist CGP 35348” for “antagonist naloxone hydrochloride”; assay type: functional
Outline: as §2

[11] = system: Mus musculus; test: as §1, with “as” for “as increase in”, “licking at 1 mg/kg, po” for “licking”, “of 0.1 to” for “of”, “alpha-1-adrenergic” for “opioid”, “prazosin” for “naloxone hydrochloride”, “15” for “30”; assay type: functional
Outline: as §3

[12] = system: Mus musculus; test: Antinociceptive activity against radiant heat-induced nociception in po dosed CD1 mouse assessed as increase in tail withdrawal latency measured after 15 to 120 mins postdose by tail flick test in presence of 50 mg/kg, ip GABAB receptor antagonist CGP-35348 administered 30 mins before compound infusion; assay type: functional
Outline: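 Antagonist given ip 30 min before oral dosing (naloxone 1, mecamylamine 2, yohimbine 2, CGP 35348 50 mg/kg). Tail flick with radiant heat at the tail tip, cut-off 15 s; latencies at 15–120 min converted to %MPE. Peak-time quantal response (≥50% MPE); ED50 from at least four groups of six male CD-1 mice.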

C=Cc1c(C)nn(CCCN2CCN(c3ccc(C)cc3)CC2)c(=O)c1N
Emax [1]: 99% | ED50 [2]: 1.1 mg/kg | Ratio ED50 [3]: 4 | ED50 [4]: 8.6 mg/kg | ED50 [5]: 2.5 mg/kg | Activity [6]: 120 min | Emax [7]: 71% | IC50 [8]: 102 nM | Emax [9]: 100% | ED50 [10]: 0.6 mg/kg | Activity [11]: 120 min | ED50 [12]: 0.5 mg/kg

— ChEMBL document CHEMBL1154181 (J Med Chem, 2009)
